# Key:
# MCF7 = test: Cytotoxicity against human MCF7 cells assessed as growth inhibition after 48 hrs by MTT assay; format: functional, cell-based; settings: MCF7, 48 h
# Method in brief: (§1)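 Leukemia cells in RPMI 1640 and MCF-7 in DMEM, both with 10% heat-inactivated FBS. HUVECs were grown per the supplier's protocol at passages 3–8. Cultures were kept at 37 °C in humidified 5% CO₂ and seeded at 8 × 10³ cells/well. After 24 h, compounds from fresh DMSO stocks were added over 10^-7 to 10^-3 M. Absorbance was read at 560 nm against untreated cells. IC50 came from concentration–response curves, as mean ± SD of at least three experiments.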
# [1] = Cytotoxicity against human HL60 cells assessed as growth inhibition after 48 hrs by MTT assay; format: functional, cell-based; settings: HL-60, 48 h; method in brief: as §1
# [2] = Cytotoxicity against human NALM6 cells assessed as growth inhibition after 48 hrs by MTT assay; format: functional, cell-based; settings: NALM-6, 48 h; method in brief: as §1
# [3] = Therapeutic index, ratio of IC50 for HUVEC to IC50 for human HL60 cells; format: cell-based, HL-60; settings: HUVEC and HL60 cells, read-out: Ratio IC50
# HUVEC = test: Cytotoxicity against HUVEC assessed as growth inhibition after 48 hrs by MTT assay; format: cell-based; settings: Homo sapiens; method in brief: as §1
# [4] = Therapeutic index, ratio of IC50 for HUVEC to IC50 for human NALM6 cells; format: cell-based, NALM-6; settings: HUVEC and NALM6 cells, read-out: Ratio IC50
Structure (SMILES),IC50 (MCF7),IC50 [1],IC50 [2],selectivity ratio [3],IC50 (HUVEC),selectivity ratio [4]
C=C1CN(C)N(c2ccccc2)C1=O,56 µM,45.7 µM,56 µM,–,–,–
C=C1CN(C)N(c2ccc(C)cc2)C1=O,59.1 µM,65.7 µM,90.1 µM,–,–,–
C=C1CN(C)N(c2ccc(Cl)cc2)C1=O,45.2 µM,38.1 µM,51.9 µM,–,–,–
C=C1CN(C)N(c2ccc(Br)cc2)C1=O,43.8 µM,51.8 µM,62 µM,–,–,–
C=C1C(=O)N(c2ccccc2)N(C)C1C (stereo not given),153 µM,531 µM,412 µM,–,–,–
C=C1C(=O)N(c2ccccc2)N(C)C1CC (stereo not given),185 µM,750 µM,576 µM,–,–,–
C=C1C(=O)N(c2ccccc2)N(C)C1CCCC (stereo not given),235 µM,460 µM,432 µM,–,–,–
C=C1C(=O)N(c2ccccc2)N(C)C1CCCCCCCCC (stereo not given),91.1 µM,49.9 µM,57.5 µM,–,–,–
C=C1C(=O)N(c2ccccc2)N(C)C1c1ccccc1 (stereo not given),84.4 µM,40.9 µM,24.4 µM,–,–,–
C=C1C(=O)N(c2ccccc2)N(C)C1c1ccc(OC)cc1 (stereo not given),75 µM,37.3 µM,49.3 µM,–,–,–
C=C1C(=O)N(c2ccccc2)N(c2ccccc2)C1C (stereo not given),12.5 µM,5.85 µM,6.98 µM,5,29.9 µM,4
C=C1C(=O)N(c2ccccc2)N(c2ccccc2)C1CC (stereo not given),20 µM,8.89 µM,14.9 µM,–,23.9 µM,–
C=C1C(=O)N(c2ccccc2)N(c2ccccc2)C1CCCC (stereo not given),25.2 µM,8.92 µM,29.1 µM,–,27 µM,–
C=CC1C(=C)C(=O)N(c2ccccc2)N1c1ccccc1 (stereo not given),5.1 µM,1.32 µM,0.74 µM,–,2.73 µM,4
C=C1C(=O)N(c2ccccc2)N(c2ccccc2)C1c1ccccc1 (stereo not given),4.5 µM,1.61 µM,3.82 µM,–,4.46 µM,–
C=C1C(=O)NC(C)C1c1ccc(Br)cc1 (stereo not given),–,515 µM,439 µM,–,–,–

# From ChEMBL document CHEMBL3407476, “Design, synthesis and cytotoxic evaluation of 4-methylidenepyrazolidin-3-ones” (Eur J Med Chem, 2015)
